This is an account of results in ChEMBL document CHEMBL3868583, “6-Aryl substituted 4-(4-cyanomethyl) phenylamino quinazolines as a new class of isoform-selective PI3K-alpha inhibitors” (Eur J Med Chem, 2016).

In general, GI50 refers to the concentration that inhibits growth by half. The term inhibition denotes the share of the control response that was lost under treatment. The low end stands for a response near the control, the high end for a response far below the control.

The nature of assay [1]: Cytotoxicity against human PC3 cells assessed as cell growth inhibition after 48 hrs by MTT assay. The class given is functional. The conditions noted are these: PC-3, 48 h. An outline of the steps:
(§1)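 MTT assay: 3 × 10^3 cells/well seeded, compounds added after 24 h at final […], 48 h exposure. MTT (2.5 mg/mL in PBS) added, formazan dissolved in DMSO, absorbance 570 nm. Viability as % of untreated; three independent experiments, mean ± SD.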
On the technique in general: Tetrazolium dyes change colour on reduction, which living cells bring about.

Assay [2] can be described thus: Cytotoxicity against human PANC1 cells assessed as cell growth inhibition after 48 hrs by MTT assay. The class given is functional. The conditions noted are these: PANC-1, 48 h. The method in brief:
as §1

The nature of assay [3]: Cytotoxicity against human A375 cells assessed as cell growth inhibition after 48 hrs by MTT assay. It is filed as functional. The conditions noted are these: A-375, 48 h. The method in brief:
as §1

The nature of assay [4]: Cytotoxicity against human HL60 cells assessed as cell growth inhibition after 48 hrs by MTT assay. The conditions noted are these: HL-60, 48 h. The class given is functional. The method in brief:
as §1

Assay [5] is described as follows: Cytotoxicity against human MCF7 cells assessed as cell growth inhibition after 48 hrs by MTT assay. It is filed as functional. The conditions noted are these: MCF7, 48 h. An outline of the steps:
as §1

In assay [6] the target is Phosphatidylinositol 4,5-bisphosphate 3-kinase catalytic subunit alpha isoform (Homo sapiens, UniProt P42336). The experiment in a line: Inhibition of PI3Kalpha (unknown origin) using diC8 PIP2 as substrate at 0.5 uM after 80 mins by ADP-glo assay. A general note: ADP-Glo first removes unused ATP, then detects ADP through luciferase.
The species named for assay [7] is Homo sapiens. The experiment in a line: Selectivity ratio of IC50 for PI3Kbeta (unknown origin) to IC50 for PI3Kalpha (unknown origin).
The species entered for assay [8] is Homo sapiens. Briefly: Selectivity ratio of IC50 for PI3Kgamma (unknown origin) to IC50 for PI3Kalpha (unknown origin).
The species entered for assay [9] is Homo sapiens. The experiment in a line: Selectivity ratio of IC50 for PI3Kdelta (unknown origin) to IC50 for PI3Kalpha (unknown origin).

Sequence of Phosphatidylinositol 4,5-bisphosphate 3-kinase catalytic subunit alpha isoform (P42336 whole entry, canonical isoform): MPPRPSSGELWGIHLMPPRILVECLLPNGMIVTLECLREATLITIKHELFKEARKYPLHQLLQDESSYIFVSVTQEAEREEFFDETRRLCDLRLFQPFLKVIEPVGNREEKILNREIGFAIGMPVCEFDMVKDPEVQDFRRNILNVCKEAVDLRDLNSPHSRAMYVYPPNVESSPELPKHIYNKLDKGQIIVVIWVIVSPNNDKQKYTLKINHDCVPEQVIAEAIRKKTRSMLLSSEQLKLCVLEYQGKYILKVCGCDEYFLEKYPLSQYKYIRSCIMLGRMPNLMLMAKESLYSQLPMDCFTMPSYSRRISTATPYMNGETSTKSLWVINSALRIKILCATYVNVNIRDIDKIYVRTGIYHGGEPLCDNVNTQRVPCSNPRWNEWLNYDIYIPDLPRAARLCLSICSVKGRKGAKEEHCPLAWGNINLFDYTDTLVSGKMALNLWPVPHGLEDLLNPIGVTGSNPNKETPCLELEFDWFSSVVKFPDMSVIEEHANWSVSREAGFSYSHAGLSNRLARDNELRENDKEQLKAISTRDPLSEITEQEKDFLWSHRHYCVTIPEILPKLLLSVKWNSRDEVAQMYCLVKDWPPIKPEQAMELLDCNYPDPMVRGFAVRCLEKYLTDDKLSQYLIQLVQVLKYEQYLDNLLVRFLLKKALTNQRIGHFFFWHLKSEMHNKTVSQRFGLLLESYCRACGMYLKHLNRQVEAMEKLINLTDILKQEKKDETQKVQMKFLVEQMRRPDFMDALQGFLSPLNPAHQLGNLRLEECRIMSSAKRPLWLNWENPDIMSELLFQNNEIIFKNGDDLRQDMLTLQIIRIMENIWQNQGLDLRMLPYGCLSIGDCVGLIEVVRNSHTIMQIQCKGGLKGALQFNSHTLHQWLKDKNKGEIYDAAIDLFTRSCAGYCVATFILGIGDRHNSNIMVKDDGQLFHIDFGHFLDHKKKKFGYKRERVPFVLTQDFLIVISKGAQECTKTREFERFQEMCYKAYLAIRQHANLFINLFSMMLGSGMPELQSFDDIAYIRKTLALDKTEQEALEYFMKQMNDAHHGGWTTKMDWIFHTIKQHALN

Consider `N#CCc1ccc(Nc2ncnc3ccc(-c4ccc(-c5ccccc5)cc4F)cc23)cc1`, for which the 50% growth inhibitory concentration (GI50) in assay [1] came out at 14 µM; in [2], 33 µM; in [3] it was 32 µM; in assay [4] it was 16 µM; in assay [5], 13 µM. For the same compound, the inhibition in [6] came out at 20.3%.

On to `Cc1ccccc1-c1ccc2ncnc(Nc3ccc(CC#N)cc3)c2c1`, for which the GI50 in assay [1] was 38 µM; in [2], 68 µM; in [3] it was 32 µM; in assay [4], 36 µM; in assay [5], above 100 µM. Besides, the inhibition in assay [6] is 4.1%.

With `N#CCc1ccc(Nc2ncnc3ccc(-c4ccc5c(c4)OCO5)cc23)cc1`, the concentration for 50% growth inhibition (GI50) in [1] was determined as 7 µM; in [2], 33 µM; in assay [3] it was 24 µM; in assay [4], 27 µM; in assay [5], 34 µM. For the same compound, the Ratio IC50 in the assay filed under Homo sapiens [7] was above 31.1; in the assay filed under Homo sapiens [8] it was 0.6; in the assay filed under Homo sapiens [9], above 31.1. In addition, the inhibition in assay [6] was found to be 48.6%.

`N#CCc1ccc(Nc2ncnc3ccc(-c4cccc5c4sc4ccccc45)cc23)cc1`: the concentration for 50% growth inhibition (GI50) in assay [1] stood at 18 µM; in [2], 33 µM; in assay [3], 34 µM; in [4] it was 31 µM; in assay [5] it was 34 µM.

In the case of `N#CCc1ccc(Nc2ncnc3ccc(-c4cc5ccccc5o4)cc23)cc1`, the GI50 in assay [1] worked out at 8 µM; in [2] it was 28 µM; in [3], 10 µM; in assay [4], 17 µM; in assay [5], 9 µM. Also, in assay [6], the inhibition turned out to be 29.8%.

In the case of `CC(=O)Nc1cccc(-c2ccc3ncnc(Nc4ccc(CC#N)cc4)c3c2)c1`, the concentration for 50% growth inhibition (GI50) in assay [1] was determined as 27 µM; in assay [2], 40 µM; in assay [3] it was 24 µM; in assay [4], 32 µM; in assay [5] it was 23 µM. For the same compound, in assay [6], the inhibition came to 16.4%.

As to `N#CCc1ccc(Nc2ncnc3ccc(-c4ccncc4)cc23)cc1`, the concentration for 50% growth inhibition (GI50) worked out at 76 µM in assay [1]; 39 µM in assay [2]; 35 µM in assay [3]; 32 µM in [4]; 32 µM in assay [5]. Moreover, the values for the Ratio IC50 in the assay listed under Homo sapiens [7], in the assay listed under Homo sapiens [8] and in the assay listed under Homo sapiens [9] were above 14.2, 0.5 and above 14.2, respectively. This compound showed an inhibition in assay [6] of 45.6%.

`N#CCc1ccc(Nc2ncnc3ccc(-c4ccc(F)cc4F)cc23)cc1`: the GI50 in [1] is 28 µM; in [2], 21 µM; in assay [3], 9 µM; in assay [4], 7 µM; in assay [5], 10 µM. This compound also showed an inhibition in assay [6] of 17%.

On to `N#CCc1ccc(Nc2ncnc3ccc(-c4ccc(OCc5ccc(F)cc5)cc4)cc23)cc1`, for which the GI50 in [1] came to 13 µM; in assay [2], 13 µM; in assay [3], 16 µM; in assay [4], 14 µM; in assay [5] it was 12 µM. This compound came in with an inhibition in [6] of 11%.

For `C=Cc1ccc(-c2ccc3ncnc(Nc4ccc(CC#N)cc4)c3c2)cc1`, the concentration for 50% growth inhibition (GI50) stood at 34 µM in [1]; 32 µM in [2]; 27 µM in assay [3]; 16 µM in assay [4]; 11 µM in assay [5]. The Ratio IC50 in the assay listed under Homo sapiens [7] and in the assay listed under Homo sapiens [9] was 1 throughout. The inhibition in [6] was 36.4%.

`N#CCc1ccc(Nc2ncnc3ccc(-c4cnc5ccccc5c4)cc23)cc1`: the GI50 in assay [1] came to 23 µM; in assay [2], 90 µM; in [3] it was 89 µM; in [4], 44 µM; in assay [5], 32 µM.

On to `N#CCc1ccc(Nc2ncnc3ccc(-c4cccc([N+](=O)[O-])c4)cc23)cc1`, for which the 50% growth inhibitory concentration (GI50) came out at 29 µM in assay [1]; 7 µM in [2]; 23 µM in assay [3]; 15 µM in assay [4]; 12 µM in assay [5]. For the same compound, the Ratio IC50 in the assay listed under Homo sapiens [7] is above 22.2; in the assay filed under Homo sapiens [8], 1.9; in the assay listed under Homo sapiens [9] it was above 22.2. In assay [6], this compound gave an inhibition of 38.1%.

For `N#CCc1ccc(Nc2ncnc3ccc(-c4ccc(-c5ccccc5)cc4)cc23)cc1`, the GI50 came to 10 µM in [1]; 30 µM in [2]; 13 µM in assay [3]; 16 µM in assay [4]; 29 µM in assay [5].

For the compound `N#CCc1ccc(Nc2ncnc3ccc(-c4cc5ccccc5s4)cc23)cc1`, the concentration for 50% growth inhibition (GI50) in assay [1] came out at 13 µM; in [2] it was 24 µM; in [3], 14 µM; in assay [4] it was 14 µM; in [5] it was 8 µM. The same compound came in with an inhibition in assay [6] of 2.7%.

Turning to `CCOc1ccc(-c2ccc(-c3ccc4ncnc(Nc5ccc(CC#N)cc5)c4c3)cc2)cc1`, the GI50 was 17 µM in [1]; 33 µM in assay [2]; 30 µM in [3]; 16 µM in assay [4]; 26 µM in [5].

For `N#CCc1ccc(Nc2ncnc3ccc(-c4ccc5ccccc5c4)cc23)cc1`, the GI50 in assay [1] was 22 µM; in assay [2], 48 µM; in [3], 31 µM; in [4] it was 25 µM; in [5], 16 µM. The same compound displayed an inhibition in assay [6] of 8.2%.

Regarding `N#CCc1ccc(Nc2ncnc3ccc(-c4cccc5c4oc4ccccc45)cc23)cc1`, the concentration for 50% growth inhibition (GI50) in assay [1] was determined as 16 µM; in assay [2] it was 31 µM; in [3], 36 µM; in [4] it was 12 µM; in assay [5], 27 µM. In assay [6], this compound registered an inhibition of 1.5%.

With `CC(=O)c1ccc(-c2ccc3ncnc(Nc4ccc(CC#N)cc4)c3c2)cc1`, the GI50 in assay [1] was 24 µM; in assay [2], 13 µM; in assay [3], 32 µM; in assay [4], 28 µM; in assay [5], 45 µM. The values for the Ratio IC50 in the assay filed under Homo sapiens [7], in the assay filed under Homo sapiens [8] and in the assay listed under Homo sapiens [9] were above 37, 0.5 and above 37, respectively. Besides, the inhibition in assay [6] was 44%.

Take `N#CCc1ccc(Nc2ncnc3ccc(-c4ccccc4C=O)cc23)cc1`: the GI50 in assay [1] is 21 µM; in [2], 90 µM; in [3] it was 39 µM; in assay [4], 42 µM; in [5], 91 µM. The compound also came in with an inhibition in [6] of 1.3%.

Turning to `N#CCc1ccc(Nc2ncnc3ccc(-c4ccc5c(c4)OCCO5)cc23)cc1`, the concentration for 50% growth inhibition (GI50) in assay [1] came out at 34 µM; in assay [2], 32 µM; in assay [3] it was 27 µM; in assay [4] it was 21 µM; in assay [5], 34 µM. For the same compound, the Ratio IC50 in the assay filed under Homo sapiens [7] was above 29.2; in the assay listed under Homo sapiens [8], 4; in the assay filed under Homo sapiens [9] it was above 29.2. This compound returned an inhibition in assay [6] of 33%.
